A selection: hits, their analogues and other compounds. The true share with any hit is near 2.9%.
APOBEC3A inh = blocks human APOBEC3A ssDNA deamination; P31941; recombinant A3A, FAM/TAMRA ssDNA deamination fluorescence; inhibition, % at 20 µM; 330,000 compounds, 0.41% hits; AID 493011;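 active means at least 40% inhibition at 20 µM here, with at most 30% in a related deaminase screen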;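 further: plate controls were A3A with DMSO for no effect and wells lacking A3A enzyme for full effect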
Target sequence (P31941 whole entry, looked up): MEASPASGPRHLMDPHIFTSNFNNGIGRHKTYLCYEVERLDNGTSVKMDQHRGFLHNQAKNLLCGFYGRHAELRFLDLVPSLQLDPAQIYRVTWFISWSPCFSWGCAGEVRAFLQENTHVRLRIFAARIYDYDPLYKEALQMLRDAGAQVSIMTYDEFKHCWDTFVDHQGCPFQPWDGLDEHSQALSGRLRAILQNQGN
PRMT1 inh = blocks human protein arginine methyltransferase 1; Q99873; recombinant PRMT1, activity-based probe fluorescence polarization; inhibition, % at 2.79 µM; 370,000 compounds, 1.3% hits; AID 652257;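 active means inhibition above about 21% made by adding two undisclosed values, limit read from the data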
HCV NS3 hel inh = HCV NS3 helicase inhibition; NS3 helicase DNA unwinding, Cy5 molecular beacon fluorescence; inhibition, % at 10.9 µM; 290,000 compounds, 0.56% hits;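 active means inhibition above the mean of all tested compounds plus 3 SD, set per campaign, cut at about 35% in these data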;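 further: 0% = DMSO wells and 100% = thioflavine S control wells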
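Control set: DMSO versus 110 µM thioflavine S; Material: NS3 helicase fragment of HCV; Measured by: Cy5 fluorescence at 0 and 60 min, beacon hairpin quenching; Read-out basis: percent inhibition from t60/t0 fluorescence ratio; Times: reaction time 60 min, 25 °C; Repeats: single replicate; Compound dosing: single dose, 10.9 µM nominal final, DMSO 0.8% final.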
core dimer inh = HCV core protein dimerization inhibition. 300,000 compounds, 0.33% hits. TR-FRET GST/Flag-core106 dimerization, 1536-well. AID 1899. inhibition, % at 5 µM;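 active means inhibition above the mean of all tested compounds plus 3 SD, set per screening campaign, cut at about 45% in these data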
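test system = GST/Flag-tagged HCV core106 proteins | probe or stimulus = Eu donor and XL665 acceptor anti-tag antibodies | times = compound-protein-antibody incubation 4 h at 22.5 °C | signal = TR-FRET, excitation 340 nm, emission 617 and 671 nm | measure = percent inhibition of core106 dimerization signal | controls = wells lacking GST-core106 and wells with excess unlabelled core106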
ABHD5 PLIN5 PPI = blocks binding of human ABHD5 to perilipin-5. Q00G26+Q8WTS1. Split G. princeps luciferase complementation, luminescence, 4 h. inhibition, % at 4 µM. 360,000 compounds, 0.78% hits. AID 602281;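 active means inhibition above the mean inhibition across every tested compound plus 3 SD, cut at about 22% in these data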;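 further: 0% = DMSO only wells and the 100% control is not disclosed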
APOBEC3G inh = inhibitors of human APOBEC3G DNA deaminase | recombinant A3G, ssDNA deamination FAM/TAMRA fluorescence | inhibition, % at 20 µM | Q9HC16 | 330,000 compounds, 0.28% hits;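 active means inhibition of at least 40% at 20 µM, with no more than 30% in the related APOBEC3A deaminase screen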;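 further: plate controls were DMSO wells with A3G for no effect and wells lacking A3G enzyme for full effect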
ABHD5-PLIN5 conf = confirmation of human ABHD5-PLIN5 interaction inhibitors | shares compounds with ABHD5 PLIN5 PPI | biochemical ABHD5-PLIN5 interaction, luminescence | inhibition, % at 4 µM | 2,200 compounds, 67% hits | AID 651612; in the data active means inhibition above about 23%;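 further: 0% = DMSO vehicle wells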
HNF4 counter = counter-screen for ABHD5-PLIN5 inhibitors: HNF4 split-luciferase; shares compounds with ABHD5 PLIN5 PPI; HNF4 dimerization, luminescence, biochemical; inhibition, % at 4 µM; 2,200 compounds, 77% hits; AID 651674;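 active means mean inhibition across replicate wells exceeding the computed hit threshold, cut at about 13% in these data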;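 further: light from luciferase halves that rejoin when HNF4 fusion proteins dimerize; 0% = DMSO only wells and the 100% control is not given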
Target sequence (P41235 whole entry, looked up, the tested form may be a part): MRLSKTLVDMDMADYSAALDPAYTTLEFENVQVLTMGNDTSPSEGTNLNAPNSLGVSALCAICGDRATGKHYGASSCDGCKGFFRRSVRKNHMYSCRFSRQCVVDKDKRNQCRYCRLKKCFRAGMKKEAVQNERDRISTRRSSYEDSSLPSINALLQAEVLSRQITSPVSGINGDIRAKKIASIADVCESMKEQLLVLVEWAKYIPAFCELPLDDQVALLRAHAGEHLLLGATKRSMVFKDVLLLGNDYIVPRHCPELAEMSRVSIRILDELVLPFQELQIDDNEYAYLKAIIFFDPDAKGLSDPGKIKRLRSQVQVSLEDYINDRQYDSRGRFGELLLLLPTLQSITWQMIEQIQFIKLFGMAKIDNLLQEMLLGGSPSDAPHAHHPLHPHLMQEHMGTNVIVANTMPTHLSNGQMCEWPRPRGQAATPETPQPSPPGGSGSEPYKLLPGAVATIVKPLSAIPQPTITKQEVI
PRMT1 confirm = confirmation of human PRMT1 inhibitors. shares compounds with PRMT1 inh. recombinant His-PRMT1, activity-based probe fluorescence polarization. inhibition, % at 2.79 µM. 3,300 compounds, 42% hits;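 active means mean inhibition across replicates above the hit cutoff derived for the earlier primary screen, cut at about 22% in these data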
* hit, by the source's call; nt = no result shown.

SMILES	APOBEC3A inh	PRMT1 inh	HCV NS3 hel inh	core dimer inh	ABHD5 PLIN5 PPI	APOBEC3G inh	ABHD5-PLIN5 conf	HNF4 counter	PRMT1 confirm
Nc1ccccc1SC(CC(=O)c1ccccc1)c1cccc([N+](=O)[O-])c1 (centres undefined)	nt	86*	nt	nt	76*	nt	39*	100*	57*
COC(=O)[C@]12C[C@H](CC(=O)N3CCN(C(=O)C4CC4)CC3)C(=O)N(Cc3ccc4c(c3)OCO4)C1=C[C@H](C(C)C)O[C@@H]2C1CC1	nt	-2	nt	nt	nt	nt	nt	nt	nt
COC1=CC(=O)C(C2CC(=O)c3c(O)cc(O)cc3O2)=CC1=O (centres undefined)	nt	48*	nt	nt	29*	nt	82*	93*	89*
O=c1c(-c2ccco2)nc2ccccc2n1C(c1ccccn1)c1nc2ccccc2[nH]1 (centres undefined)	nt	57*	nt	nt	37*	nt	33*	59*	12
O=C1C(=Cc2ccco2)CCC1=Cc1ccco1	nt	53*	nt	nt	37*	nt	59*	89*	50*
COc1ccc(NC(=O)CSc2c3c(nc4ccccc24)CCCC3)c(OC)c1	1	26*	-2	-7	25*	1	29*	44*	26*
CN(C)CCCNC(=O)c1c(N)[nH]c(C(=O)c2ccc(Br)cc2)c1-c1ccc(Br)cc1	nt	1	nt	nt	nt	nt	nt	nt	nt
COc1cc(C(=O)NCC(c2ccco2)N2CCOCC2)cc(OC)c1OC (centres undefined)	3	2	nt	-1	-1	-9	nt	nt	nt
CC1=C(C(=O)Nc2ccccc2)C(c2ccc(Cl)cc2)n2c(s/c(=C/c3cccc(OCC(=O)O)c3)c2=O)=N1 (centres undefined)	-2	26*	-11	13	27*	-3	49*	29*	5
O=C1c2cccc3c(O)ccc(c23)C(=O)N1Cc1ccco1	-30	158*	22	nt	45*	-94	24*	53*	169*
Cc1ccc(S(=O)(=O)CCC(=O)c2cccc([N+](=O)[O-])c2)cc1	1	83*	-12	-8	33*	38	65*	98*	91*
Cc1ccccc1NS(=O)(=O)c1ccc2c(c1)CCC(=O)N2	nt	-7	nt	nt	3	nt	nt	nt	nt
C=CCn1cccc(/C=C/C(=O)c2ccc(C(C)(C)C)cc2)c1=S	nt	27*	-96	9	46*	nt	75*	90*	1
C[C@H](CO)N1C[C@H](C)[C@@H](CN(C)C(=O)c2ccc3ccn(C)c3c2)OCc2cn(nn2)CCCC1=O	nt	1	nt	nt	2	nt	nt	nt	nt
Cc1[nH]c2ccccc2c1CC(=O)Nc1ccc(Nc2cccnc2)c(-c2ccc(OC(F)(F)F)cc2)c1	nt	6	nt	nt	nt	nt	nt	nt	nt
O=S(=O)(c1ccc(F)cc1)N1CN(Cc2ccco2)c2nc3ccccc3nc21	2	26*	15	13	24*	0	28*	23*	3
COc1ccc(C=CC(=O)C=CC=Cc2ccccc2)cc1	nt	6	nt	nt	6	nt	nt	nt	nt
O=c1c2ccccc2sn1-c1ccc(Cl)cc1	nt	90*	nt	nt	48*	nt	76*	118*	86*
Cc1cc(NC(=O)CSCC(=O)OCC(=O)Nc2ccc(OC(F)F)cc2)no1	-2	1	nt	nt	-12	-3	nt	nt	nt
O=C(NCc1ccco1)c1cccc(NC(=O)c2ccccc2)c1	0	2	-2	1	6	-9	nt	nt	nt
CCCC(=O)N1CCC1(C)C(=O)Nc1ccc2scnc2c1 (centres undefined)	nt	nt	nt	nt	-9	nt	nt	nt	nt
OC1(c2ccccc2Cl)NN=C2CCCCCN21 (centres undefined)	-3	1	7	2	2	-7	nt	nt	nt
O=C(Nc1ccc(C(F)(F)F)cc1)OC1CC2CC1[C@H]1CCCCN1[C@H]2Cc1ccccc1 (some centres undefined)	nt	5	nt	nt	nt	nt	nt	nt	nt
Cc1cc(C(=O)OCC(=O)NC2CCCCC2C)c2ccccc2n1 (centres undefined)	-5	1	nt	nt	-2	-5	nt	nt	nt
CCCc1nc2ccc(C)cn2c1Cc1ccc(C)cc1	nt	-1	nt	nt	0	nt	nt	nt	nt
SMILES	APOBEC3A inh	PRMT1 inh	HCV NS3 hel inh	core dimer inh	ABHD5 PLIN5 PPI	APOBEC3G inh	ABHD5-PLIN5 conf	HNF4 counter	PRMT1 confirm
C=C[C@]1(C)C=C2C(=O)[C@@]3(O)OC(=O)[C@@]4(CCCC(C)(C)[C@H]34)[C@@]2(O)CC1	nt	61*	nt	nt	72*	nt	61*	81*	6
CCCc1ccc(-c2cc(NC(=O)Cc3c(C)[nH]c4ccccc34)ccc2Nc2cccnc2)cc1	nt	-2	nt	nt	nt	nt	nt	nt	nt
Cc1ccc(/C=C/C(=O)NCCc2cccc(Cl)c2)o1	-6	46*	-15	4	40*	23	68*	79*	90*
Cc1nnc(SCC(=O)NC2CCCC(C)C2C)n1N (centres undefined)	-4	1	nt	nt	-2	-7	nt	nt	nt
CN(Cc1cn(Cc2ccccc2)nn1)S(=O)(=O)c1ccc(F)cc1Br	nt	1	nt	nt	nt	nt	nt	nt	nt
CCOc1ccc2[nH]c(=O)c(CN(Cc3ccco3)C(=O)c3ccc(Br)cc3)cc2c1	nt	36*	28	nt	30*	nt	89*	92*	0
Cc1nnc(N2C(=O)C(=O)/C(=C(/O)c3ccc4c(c3)OCCO4)C2c2cccc([N+](=O)[O-])c2)s1 (centres undefined)	nt	-3	nt	nt	2	nt	nt	nt	nt
COC(=O)/C=C/S(=O)(=O)c1ccc(NC(C)=O)cc1	-5	73*	0	3	76*	3	87*	107*	29*
Cc1ccc(/C=C/C(=O)Nc2ccc(S(N)(=O)=O)cc2)o1	5	76*	3	0	36*	-2	64*	81*	81*
O=C(CSc1nnc(-c2cccnc2)n1Cc1ccco1)Nc1ccc(Cl)cc1	nt	1	nt	nt	nt	nt	nt	nt	nt
CC1=CC(=O)C(Sc2ccc(C)cc2)=CC1=O	nt	88*	nt	nt	62*	nt	60*	97*	95*
COC(=O)c1ccc(CCc2cc(O)c(Br)cc2O)cc1	nt	103*	nt	nt	93*	nt	21	48*	72*
C=CCOC(=O)/C=C/C(=O)NC(N)=O	-4	76*	6	-1	35*	-6	57*	55*	69*
O=C(CCCC(=O)N/N=C\c1ccccn1)N/N=C\c1ccccn1	-4	1	6	2	7	-8	nt	nt	nt
Cc1cnc(NCCc2ccccc2)s1	-5	8	7	nt	-6	-6	nt	nt	nt
COc1cc(/C=C/C=C2/CC/C(=C/C=C/c3ccc(O)c(OC)c3)C2=O)ccc1O	nt	54*	nt	nt	26*	nt	62*	68*	13
